Laboratory results from publication PMC7825275 (Cancer chemotherapy and pharmacology, 2019).

Columns and labels:
[1] = test system: patients with advanced solid tumors; type: in vivo, human
Outline: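 Standard 3+3 escalation with modified Fibonacci steps. Oral veliparib was given every 12 h on days 1–7 of 21-day cycles, with IV carboplatin/paclitaxel on day 3. For the first 46 patients, cycle 1 was chemotherapy alone and DLT was scored in cycle 2; afterwards all three agents were given in cycle 1, which was the DLT cycle. Growth factors were barred in cycles 1–2. MTD was the highest dose with ≤1/6 DLTs.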

[2] = test system: advanced solid malignancies; experiment: Tumor response by RECIST 1.0, veliparib with carboplatin and paclitaxel; type: in vivo, human
Outline: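 Tumor response followed RECIST 1.0 on CT or MRI. Scans were done every 2 cycles; for the first 46 subjects, the first scan was after cycle 3 and then every 2 cycles. Oral veliparib was given twice daily on days 1–7, with IV carboplatin/paclitaxel, in 21-day cycles, up to 6 cycles recommended.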

patients = conditions: with topotecan 0.6 mg on days 1-5; profound myelosuppression; cited from earlier work
[3] = test system: previously untreated non-small cell lung cancer; conditions: with carboplatin (AUC=6) plus paclitaxel (200 mg/m^2), Japanese patients; cited from earlier work
[4] = Adenoid cystic of lung, 1 evaluable, with carboplatin and paclitaxel
[5] = Adrenalcortical carcinoma, 1 evaluable, with carboplatin and paclitaxel
[6] = All Patients, 67 evaluable, with carboplatin and paclitaxel
[7] = Ampulla of Vater, 1 evaluable, with carboplatin and paclitaxel
[8] = Bladder, 6 evaluable, with carboplatin and paclitaxel
[9] = Breast, 13 evaluable, with carboplatin and paclitaxel
[10] = Carcinoma of unknown origin, 3 evaluable, with carboplatin and paclitaxel
[11] = Cervix, 1 evaluable, with carboplatin and paclitaxel
[12] = Cholangiocarcinoma, 2 evaluable, with carboplatin and paclitaxel
[13] = Esophageal, 2 evaluable, with carboplatin and paclitaxel
[14] = Head & Neck, 8 evaluable, with carboplatin and paclitaxel
[15] = Level 1: veliparib 10 mg BID, carboplatin AUC 6, paclitaxel 150 mg/m^2, 5 evaluable
[16] = Level 4: veliparib 40 mg BID, carboplatin AUC 6, paclitaxel 175 mg/m^2, 3 evaluable
[17] = Level 5: veliparib 40 mg BID, carboplatin AUC 6, paclitaxel 200 mg/m^2, 12 evaluable
[18] = Level 7B: veliparib 100 mg BID, carboplatin AUC 6, paclitaxel 200 mg/m^2, 14 evaluable
[19] = Level 8: veliparib 120 mg BID, carboplatin AUC 6, paclitaxel 200 mg/m^2, 8 evaluable
[20] = Lung, 16 evaluable, with carboplatin and paclitaxel
[21] = Melanoma, 9 evaluable, with carboplatin and paclitaxel
[22] = Myxoid chondrosarcoma, 1 evaluable, with carboplatin and paclitaxel
[23] = Prostate, 1 evaluable, with carboplatin and paclitaxel
[24] = Stomach, 1 evaluable, with carboplatin and paclitaxel
[25] = Uterine, 1 evaluable, with carboplatin and paclitaxel

In the case of `C[C@]1(c2nc3c(C(N)=O)cccc3[nH]2)CCCN1` [veliparib], the “patients with dose-limiting toxicities during DLT observation cycle” value ([1]; all dose levels) is reported as 8 patients, the “DLTs at dose level 7” value ([1]; veliparib 80 mg bid) is reported as 1/6 and the “DLTs at the MAD, patients with DLT of evaluable patients” value ([1]; veliparib 120 mg BID, paclitaxel 200 mg/m^2, carboplatin AUC 6, febrile neutropenia, hyponatremia) is reported as 2 of 7. For the same compound, the “maximum administered dose (MAD), veliparib dose” value ([1]; with paclitaxel 200 mg/m^2 and carboplatin AUC 6 (dose level 8)) was 120 mg BID, the CR [2, 4] was 0 and the ORR [2, 4] was 0/1 (0%). It also gave a PD [2, 4] of 0, a PR [2, 4] of 0 and a CR [2, 5] of 0. The ORR [2, 5] was 0/1 (0%), the PD [2, 5] was 1 and the PR [2, 5] was 0. The CR [2, 6] was 5, the ORR [2, 6] was 27/67 (40%) and the PD [2, 6] was 8. For the same compound, the CR [2, 7] was 0, the ORR [2, 7] was 0/1 (0%) and the PD [2, 7] was 0. The PR [2, 7] was 0, the CR [2, 8] was 1 and the ORR [2, 8] was 3/6 (50%). The PD [2, 8] was 1, the PR [2, 8] was 2 and the CR [2, 9] was 3. For the same compound, the ORR [2, 9] was 9/13 (69%), the PD [2, 9] was 2 and the PR [2, 9] was 6. For the same compound, the CR [2, 10] was 0, the ORR [2, 10] was 1/3 (33%) and the PD [2, 10] was 0. The PR [2, 10] was 1, the CR [2, 11] was 0 and the ORR [2, 11] was 0/1 (0%). The PD [2, 11] was 1, the PR [2, 11] was 0 and the CR [2, 12] was 0. The ORR [2, 12] was 0/2 (0%), the PD [2, 12] was 0 and the PR [2, 12] was 0. For the same compound, the CR [2, 13] was 0, the ORR [2, 13] was 0/2 (0%) and the PD [2, 13] was 0. For the same compound, the PR [2, 13] was 0, the CR [2, 14] was 0 and the ORR [2, 14] was 3/8 (38%). For the same compound, the PD [2, 14] was 0, the PR [2, 14] was 3 and the CR [2, 15] was 0. The ORR [2, 15] was 2/5 (40%), the PD [2, 15] was 1 and the PR [2, 15] was 2. The CR [2, 16] was 0, the ORR [2, 16] was 1/3 (33%) and the PD [2, 16] was 0. The PR [2, 16] was 1, the CR [2, 17] was 2 and the ORR [2, 17] was 6/12 (50%). The PD [2, 17] was 1, the PR [2, 17] was 4 and the CR [2, 18] was 0. The ORR [2, 18] was 3/14 (21%), the PD [2, 18] was 3 and the PR [2, 18] was 3. The CR [2, 19] was 0, the ORR [2, 19] was 4/8 (50%) and the PD [2, 19] was 1. The PR [2, 19] was 4, the CR [2, 20] was 1 and the ORR [2, 20] was 7/16 (44%). The PD [2, 20] was 2, the PR [2, 20] was 6 and the CR [2, 21] was 0. For the same compound, the ORR [2, 21] was 1/9 (11%), the PD [2, 21] was 1 and the PR [2, 21] was 1. The CR [2, 22] was 0, the ORR [2, 22] was 0/1 (0%) and the PD [2, 22] was 0. For the same compound, the PR [2, 22] was 0, the CR [2, 23] was 0 and the ORR [2, 23] was 1/1 (100%). It also gave a PD [2, 23] of 0, a PR [2, 23] of 1 and a CR [2, 24] of 0. For the same compound, the ORR [2, 24] was 1/1 (100%), the PD [2, 24] was 0 and the PR [2, 24] was 1. For the same compound, the CR [2, 25] was 0, the ORR [2, 25] was 1/1 (100%) and the PD [2, 25] was 0. For the same compound, the PR [2, 25] was 1, the “MTD, veliparib dose” value (patients) was 10 mg bid and the “MTD, veliparib dose” value [3] was 120 mg.
